# Legend:
# Mus musculus [1] = assay: (§1) In vivo inhibition of hormone-dependent MXT mammary tumor in mice; assay type: functional
# Summary of the method: (§2)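 MXT tumor pieces (~2 mm3) implanted sc into female 8-week-old BDF1 mice, randomized into groups of 10. From day 1 after transplant, compound in olive oil given sc 3 times weekly (equimolar doses) for 6 weeks. Tumors excised and weighed. T/C % = treated/solvent-control tumor weight × 100 (mean of 10); uterus T/C also recorded.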
# Mus musculus [2] = assay: as §1; assay type: functional; summary of the method: as §2; remark: listed apart in the source
# [3] = target: T1, Estrogen receptor (Mus musculus) (UniProt O08537+P19785); assay: In vivo anti-estrogenic effect in immature mice at 0.5 ug; assay type: functional, organism-based
# T1 sequence (O08537 whole entry, looked up): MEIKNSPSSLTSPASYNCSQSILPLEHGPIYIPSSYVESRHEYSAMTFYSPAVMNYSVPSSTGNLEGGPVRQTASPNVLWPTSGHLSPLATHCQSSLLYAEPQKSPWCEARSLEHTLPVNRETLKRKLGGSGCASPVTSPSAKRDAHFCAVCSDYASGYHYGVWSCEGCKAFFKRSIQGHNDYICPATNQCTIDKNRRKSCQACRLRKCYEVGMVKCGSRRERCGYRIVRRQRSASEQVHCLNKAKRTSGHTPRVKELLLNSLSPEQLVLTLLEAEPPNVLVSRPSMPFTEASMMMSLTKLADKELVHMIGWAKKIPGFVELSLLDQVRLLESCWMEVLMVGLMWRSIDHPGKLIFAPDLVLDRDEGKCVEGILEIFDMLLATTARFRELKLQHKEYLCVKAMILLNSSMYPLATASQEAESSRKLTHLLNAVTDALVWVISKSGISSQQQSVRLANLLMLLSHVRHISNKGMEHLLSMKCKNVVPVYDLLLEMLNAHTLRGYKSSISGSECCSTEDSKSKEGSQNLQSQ
# T1 sequence (P19785 whole entry, looked up): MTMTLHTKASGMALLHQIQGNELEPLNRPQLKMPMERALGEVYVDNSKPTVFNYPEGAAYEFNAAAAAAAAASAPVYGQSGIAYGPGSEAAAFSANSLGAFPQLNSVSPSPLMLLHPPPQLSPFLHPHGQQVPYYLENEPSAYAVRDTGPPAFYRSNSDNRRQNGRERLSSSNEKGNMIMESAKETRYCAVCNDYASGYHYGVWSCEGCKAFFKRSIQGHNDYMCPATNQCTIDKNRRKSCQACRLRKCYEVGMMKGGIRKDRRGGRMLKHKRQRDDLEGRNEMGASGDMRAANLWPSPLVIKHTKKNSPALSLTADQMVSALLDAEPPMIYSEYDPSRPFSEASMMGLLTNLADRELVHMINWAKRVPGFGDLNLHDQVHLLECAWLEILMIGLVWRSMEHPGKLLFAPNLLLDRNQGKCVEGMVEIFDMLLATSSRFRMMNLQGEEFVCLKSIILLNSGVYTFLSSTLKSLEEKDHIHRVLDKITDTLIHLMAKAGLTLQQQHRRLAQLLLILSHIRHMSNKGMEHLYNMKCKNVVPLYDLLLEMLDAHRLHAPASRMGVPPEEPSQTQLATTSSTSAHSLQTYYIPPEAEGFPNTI
# Summary of the method: (§3)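 Antiuterotrophic assay in immature female NMRI mice (10–12 g; 10 per group) with estrone-stimulated uterine growth. Test compound in olive oil given sc daily for 3 consecutive days. Uteri taken 24 h after the final dose, Bouin-fixed, dried and weighed. Antiestrogenic effect measured as inhibition of the estrone-driven uterine growth.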
# [4] = target: T1, Estrogen receptor (Mus musculus); assay: […] estrogenic effect in immature mice at 500 ug; assay type: functional
# Summary of the method: (§4)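 Uterotrophic assay in immature female NMRI mice (10–12 g at start; 10 per group). Test compound in olive oil given sc daily for three consecutive days. Uteri removed 24 h after the last injection, fixed in Bouin's solution, dried and weighed. Estrogenic effect read as stimulation of uterine growth.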
# [5] = target: T1, Estrogen receptor (Mus musculus); assay: In vivo anti-estrogenic effect in immature mice at 5 ug; assay type: functional, organism-based; summary of the method: as §3
# [6] = target: T1, Estrogen receptor (Mus musculus); assay: In vivo anti-estrogenic effect in immature mice at 100 ug; assay type: functional, organism-based; summary of the method: as §3
# [7] = target: T1, Estrogen receptor (Mus musculus); assay: […] estrogenic effect in immature mice at 1 ug; assay type: functional; summary of the method: as §4
inhibition [3] [%],estrogenic effect [4] [%],inhibition [5] [%],inhibition [6] [%],inhibition [7] [%],Compound,T/C (Mus musculus [1]) [%],T/C (Mus musculus [2]) [%]
38,–,–,–,–,CC/C(=C(\c1ccc(OC(C)=O)cc1)c1ccc(OC(C)=O)c(OC(C)=O)c1)c1ccccc1,23,125
–,63,53,–,–,CC/C(=C(\c1ccccc1)c1cccc(OC(C)=O)c1)c1ccc(OC(C)=O)c(OC(C)=O)c1,30,87
–,77,–,–,–,CC/C(=C(\c1ccccc1)c1ccc(OC(C)=O)c(OC(C)=O)c1)c1ccccc1,19,107
–,–,–,61,–,CCC(=C(c1ccc(OC(C)=O)cc1)c1ccc(OC(C)=O)c(OC(C)=O)c1)c1ccccc1,–,–
–,–,–,–,18,CCC(=C(c1ccccc1)c1ccccc1)c1ccc(OC(C)=O)c(OC(C)=O)c1,9,115
0,–,–,–,–,CC/C(=C(/c1ccc(OC(C)=O)cc1)c1ccc(OC(C)=O)c(OC(C)=O)c1)c1ccccc1,44,99
–,66,–,–,–,CC/C(=C(/c1ccccc1)c1ccc(OC(C)=O)c(OC(C)=O)c1)c1ccccc1,17,106
–,61,–,–,–,CC/C(=C(/c1ccccc1)c1cccc(OC(C)=O)c1)c1ccc(OC(C)=O)c(OC(C)=O)c1,2,123

# Second part, the compound before the results:
Compound,inhibition [3] [%],estrogenic effect [4] [%],inhibition [5] [%],inhibition [6] [%],inhibition [7] [%],T/C (Mus musculus [1]) [%],T/C (Mus musculus [2]) [%]
CC/C(=C(\c1ccccc1)c1ccc(OC(C)=O)c(OC(C)=O)c1)c1cccc(OC(C)=O)c1,–,–,–,–,–,82,115
CC/C(=C(/c1ccccc1)c1ccc(OC(C)=O)cc1)c1ccc(OC(C)=O)c(OC(C)=O)c1,–,–,–,–,–,2,183
CC/C(=C(\c1ccccc1)c1ccc(OC(C)=O)c(OC(C)=O)c1)c1ccc(OC(C)=O)c(OC(C)=O)c1,–,77,–,–,–,75,90
CC/C(=C(/c1ccccc1)c1ccc(OC(C)=O)c(OC(C)=O)c1)c1ccc(OC(C)=O)cc1,–,–,–,–,–,22,113
CC/C(=C(\c1ccccc1)c1ccc(OC(C)=O)c(OC(C)=O)c1)c1ccc(OC(C)=O)cc1,–,–,–,–,–,40,113
CC/C(=C(\c1ccccc1)c1ccc(OC(C)=O)cc1)c1ccc(OC(C)=O)c(OC(C)=O)c1,–,–,–,–,–,1,195
CCC(=C(c1ccc(OC(C)=O)c(OC(C)=O)c1)c1ccc(OC(C)=O)c(OC(C)=O)c1)c1ccccc1,–,13,–,54,–,134,107
CC/C(=C(/c1ccccc1)c1ccc(OC(C)=O)c(OC(C)=O)c1)c1ccc(OC(C)=O)c(OC(C)=O)c1,–,67,–,–,–,84,99
CC/C(=C(\c1ccccc1)c1ccc(OCCN(C)C)cc1)c1ccccc1 [TAMOXIFEN],–,–,–,–,–,10,92
CC/C(=C(/c1ccccc1)c1ccc(OC(C)=O)c(OC(C)=O)c1)c1cccc(OC(C)=O)c1,–,–,–,–,–,35,103

# Source: ChEMBL document CHEMBL1123328, “Catechol estrogens of the 1,1,2-triphenylbut-1-ene type: relationship between structure, estradiol receptor affinity, estrogenic and antiestrogenic properties, and mammary tumor inhibiting activities” (1986)
